Source: the RNAGym collection of RNA variant scans (doi:10.1002/anie.201605470)

B1: Osa-1-4 twister ribozyme (parent)
chain: CCGCCUAACACUGCCAAUGCCGGUCCCAAGCCCGGAUAAAAGUGGAGGGGGCGG

Variants of: B1
Experiment: self-cleavage, relative activity (ratio to wild type); higher = more cleavage; co-transcriptional
Method in brief: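 The 48 positions downstream of the cleavage site in a 54-nucleotide Oryza sativa twister ribozyme template were synthesised at 97 % wild-type base and 1 % of each other base. The template was transcribed in vitro at 37 °C for 2 h, with self-cleavage allowed during transcription. Reads with or without upstream sequence after deep sequencing marked cleavage status, and relative activity is fraction cleaved normalised to wild type.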

Row | Variant | self-cleavage
1 | CCGCCUAACACUGCCAAUGCCGGCCCCAAGCCCGGAUUAAAGUGGAGGGGGCGG | 0.25
2 | CCGCCUAACACUGCCAAUGCCGGGCCCAAGCCCGGAUUAAAGUGGAGGGGGCGG | 0.03
3 | CCGCCUAACACUGCCAAUGCCGGACCCAAGCCCGGAUUAAAGUGGAGGGGGCGG | 0.14
4 | CCGCCUAACACAGCCAAUGCCGGUCCCAAGCCCGGAUUAAAGUGGAGGGGGCGG | 0.86
5 | CCGCCUAACACCGCCAAUGCCGGUCCCAAGCCCGGAUUAAAGUGGAGGGGGCGG | 0.4
6 | CCGCCUAACACGGCCAAUGCCGGUCCCAAGCCCGGAUUAAAGUGGAGGGGGCGG | 0.31
7 | CCGCCUAACACUGCCAAUGCCGGUCCCAAGCACGGAUACAAGUGGAGGGGGCGG | 0.08
8 | CCGCCUAACACUGCCAAUGCCGGUCCCAAGCGCGGAUACAAGUGGAGGGGGCGG | 0.1
9 | CCGCCUAACACUGCCAAUGCCGGUCCCAAGCUCGGAUACAAGUGGAGGGGGCGG | 0.08
10 | CCGCCUAACACUGCCAAUGCCGGUCCCAAGCCCGGAUACAAGUGGAGGGGGCGG | 0.99
11 | CCGCCUAACACUGCCAAUGCCGGUCCCAAGUCCGGAUACAAGUGGAGGGGGCGG | 0.53
12 | CCGCCUAACACUGCCAAUGCCGGUCCCAAGACCGGAUACAAGUGGAGGGGGCGG | 0.04
13 | CCGCCUAACACUGCCAAUGCCGGUCCCAAGGCCGGAUACAAGUGGAGGGGGCGG | 0.08
14 | CCGCCUAACACUGCCAAUGCCGGUCCCAACCCCGGAUACAAGUGGAGGGGGCGG | 0.04
15 | CCGCCUAACACUGCCAAUGCCGGUCCCAAUCCCGGAUACAAGUGGAGGGGGCGG | 0.03
16 | CCGCCUAACACUGCCAAUGCCGGUCCCAAACCCGGAUACAAGUGGAGGGGGCGG | 0.04
17 | CCGCCUAACACUGCCAAUGCCGGUCCCAAGCCCUGAUACAAGUGGAGGGGGCGG | 0.42
18 | CCGCCUAACACUGCCAAUGCCGGUCCCAAGCCCCGAUACAAGUGGAGGGGGCGG | 0.2
19 | CCGCCUAACACUGCCAAUGCCGGUCCCAAGCCCAGAUACAAGUGGAGGGGGCGG | 0.63
20 | CCGCCUAACACUGCCAAUGCCGGUCCCAAGCCCGGAUACAAGUGGGGGGGGCGG | 0.05
21 | CCGCCUAACACUGCCAAUGCCGGUCCCAAGCCCGGAUACAAGUGGCGGGGGCGG | 0.04
22 | CCGCCUAACACUGCCAAUGCCGGUCCCAAGCCCGGAUACAAGUGGUGGGGGCGG | 0.07
23 | CCGCCUAACACUGCCAAUGCCUGUCCCAAGCCCGGAUACAAGUGGAGGGGGCGG | 0.41
24 | CCGCCUAACACUGCCAAUGCCCGUCCCAAGCCCGGAUACAAGUGGAGGGGGCGG | 0.05
25 | CCGCCUAACACUGCCAAUGCCAGUCCCAAGCCCGGAUACAAGUGGAGGGGGCGG | 0.78

Row | Variant | self-cleavage
26 | CCGCCUAACACUGCCAAUGCCGGUCCCAAGCCUGGAUACAAGUGGAGGGGGCGG | 0.38
27 | CCGCCUAACACUGCCAAUGCCGGUCCCAAGCCGGGAUACAAGUGGAGGGGGCGG | 0.07
28 | CCGCCUAACACUGCCAAUGCCGGUCCCAAGCCAGGAUACAAGUGGAGGGGGCGG | 0.06
29 | CCGCCUAACACUGCGAAUGCCGGUCCCAAGCCCGGAUACAAGUGGAGGGGGCGG | 0.16
30 | CCGCCUAACACUGCUAAUGCCGGUCCCAAGCCCGGAUACAAGUGGAGGGGGCGG | 0.57
31 | CCGCCUAACACUGCAAAUGCCGGUCCCAAGCCCGGAUACAAGUGGAGGGGGCGG | 0.23
32 | CCGCCUAACACUGCCAAUGCCGGUUCCAAGCCCGGAUACAAGUGGAGGGGGCGG | 0.33
33 | CCGCCUAACACUGCCAAUGCCGGUACCAAGCCCGGAUACAAGUGGAGGGGGCGG | 0.06
34 | CCGCCUAACACUGCCAAUGCCGGUGCCAAGCCCGGAUACAAGUGGAGGGGGCGG | 0.06
35 | CCGCCUAACACUACCAAUGCCGGUCCCAAGCCCGGAUACAAGUGGAGGGGGCGG | 0.06
36 | CCGCCUAACACUUCCAAUGCCGGUCCCAAGCCCGGAUACAAGUGGAGGGGGCGG | 0.03
37 | CCGCCUAACACUCCCAAUGCCGGUCCCAAGCCCGGAUACAAGUGGAGGGGGCGG | 0.02
38 | CCGCCUAACACUGCCAAUGCCGGUCCCAAGCCCGUAUACAAGUGGAGGGGGCGG | 0.84
39 | CCGCCUAACACUGCCAAUGCCGGUCCCAAGCCCGCAUACAAGUGGAGGGGGCGG | 0.14
40 | CCGCCUAACACUGCCAAUGCCGGUCCCAAGCCCGAAUACAAGUGGAGGGGGCGG | 0.78
41 | CCGCCUAACACUGCCAAUUCCGGUCCCAAGCCCGGAUACAAGUGGAGGGGGCGG | 0.11
42 | CCGCCUAACACUGCCAAUCCCGGUCCCAAGCCCGGAUACAAGUGGAGGGGGCGG | 0.06
43 | CCGCCUAACACUGCCAAUACCGGUCCCAAGCCCGGAUACAAGUGGAGGGGGCGG | 0.28
44 | CCGCCUAACACUGCCAAUGCCGGUCCCAAGCCCGGAUACAAAUGGAGGGGGCGG | 0.1
45 | CCGCCUAACACUGCCAAUGCCGGUCCCAAGCCCGGAUACAACUGGAGGGGGCGG | 0.09
46 | CCGCCUAACACUGCCAACGCCGGUCCCAAGCCCGGAUUAAAGUGGAGGGGGCGG | 0.93
47 | CCGCCUAACACUGCCAAGGCCGGUCCCAAGCCCGGAUUAAAGUGGAGGGGGCGG | 0.85
48 | CCGCCUAACACUGCCAAAGCCGGUCCCAAGCCCGGAUUAAAGUGGAGGGGGCGG | 0.92
49 | CCGCCUAACAUUGCCAAUGCCGGUCCCAAGCCCGGAUACAAGUGGAGGGGGCGG | 0.74
50 | CCGCCUAACAGUGCCAAUGCCGGUCCCAAGCCCGGAUACAAGUGGAGGGGGCGG | 0.21

Row | Variant | self-cleavage
51 | CCGCCUAACAAUGCCAAUGCCGGUCCCAAGCCCGGAUACAAGUGGAGGGGGCGG | 0.26
52 | CCGCCUAACACUGACAAUGCCGGUCCCAAGCCCGGAUACAAGUGGAGGGGGCGG | 0.08
53 | CCGCCUAACACUGUCAAUGCCGGUCCCAAGCCCGGAUACAAGUGGAGGGGGCGG | 0.11
54 | CCGCCUAACACUGGCAAUGCCGGUCCCAAGCCCGGAUACAAGUGGAGGGGGCGG | 0.05
55 | CCGCCUAACACUGCCAAUGCCGGUCCCAAGCCCGGAUUAAAGUGGAGGGGGCUG | 0.27
56 | CCGCCUUACACUGCCAAUGCCGGUCCCAAGCCCGGAUACAAGUGGAGGGGGCGG | 0.06
57 | CCGCCUGACACUGCCAAUGCCGGUCCCAAGCCCGGAUACAAGUGGAGGGGGCGG | 0.12
58 | CCGCCUCACACUGCCAAUGCCGGUCCCAAGCCCGGAUACAAGUGGAGGGGGCGG | 0.06
59 | CCGCCUAACACUGCCAAUGCCGGUCCCAAGCCCGGAUUAAAGUGGAGGGGGCGU | 0.95
60 | CCGCCUAACACUGCCAAUGCCGGUCCCAAGCCCGGAUUAAAGUGGAGGGGGCGA | 0.93
61 | CCGCCUAACACUGCCAAUGCCGGUCCCAAGCCCGGAUUAAAGUGGAGGGGGCGC | 0.89
62 | CCGCCUAACACUGCCAAUGCGGGUCCCAAGCCCGGAUACAAGUGGAGGGGGCGG | 0.08
63 | CCGCCUAACACUGCCAAUGCUGGUCCCAAGCCCGGAUACAAGUGGAGGGGGCGG | 0.97
64 | CCGCCUAACACUGCCAAUGCAGGUCCCAAGCCCGGAUACAAGUGGAGGGGGCGG | 0.22
65 | CCGCCUAACACUGCCAAUGCCGCUCCCAAGCCCGGAUACAAGUGGAGGGGGCGG | 0.04
66 | CCGCCUAACACUGCCAAUGCCGAUCCCAAGCCCGGAUACAAGUGGAGGGGGCGG | 0.12
67 | CCGCCUAACACUGCCAAUGCCGUUCCCAAGCCCGGAUACAAGUGGAGGGGGCGG | 0.05
68 | CCGCCUAACACUGCCAAUGCCGGUCCCAAGCCCGGAGUAAAGUGGAGGGGGCGG | 1.03
69 | CCGCCUAACACUGCCAAUGCCGGUCCCAAGCCCGGACUAAAGUGGAGGGGGCGG | 1.04
70 | CCGCCUAACACUGCCAAUGCCGGUCCCAAGCCCGGAAUAAAGUGGAGGGGGCGG | 1.03
71 | CCGCCUAACACUGCCAAUGCCGGUCCUAAGCCCGGAUACAAGUGGAGGGGGCGG | 0.09
72 | CCGCCUAACACUGCCAAUGCCGGUCCGAAGCCCGGAUACAAGUGGAGGGGGCGG | 0.06
73 | CCGCCUAACACUGCCAAUGCCGGUCCAAAGCCCGGAUACAAGUGGAGGGGGCGG | 0.11
74 | CCGCCUAACACUGCCAAUGCCGGUCCCAAGCCCGGAUACUAGUGGAGGGGGCGG | 0.85
75 | CCGCCUAACACUGCCAAUGCCGGUCCCAAGCCCGGAUACGAGUGGAGGGGGCGG | 0.59

Row | Variant | self-cleavage
76 | CCGCCUAACACUGCCAAUGCCGGUCCCAAGCCCGGAUACCAGUGGAGGGGGCGG | 0.1
77 | CCGCCUAACACUGCCAAUGCCGGUCCCAAGCCCGGAUACAGGUGGAGGGGGCGG | 0.23
78 | CCGCCUAACACUGCCAAUGCCGGUCCCAAGCCCGGAUACAUGUGGAGGGGGCGG | 0.96
79 | CCGCCUAACACUGCCAAUGCCGGUCCCAAGCCCGGAUACACGUGGAGGGGGCGG | 0.37
80 | CCGCCUAAGACUGCCAAUGCCGGUCCCAAGCCCGGAUACAAGUGGAGGGGGCGG | 0.34
81 | CCGCCUAAUACUGCCAAUGCCGGUCCCAAGCCCGGAUACAAGUGGAGGGGGCGG | 0.55
82 | CCGCCUAAAACUGCCAAUGCCGGUCCCAAGCCCGGAUACAAGUGGAGGGGGCGG | 0.28
83 | CCGCCUAACACUGCCAAUGCCGGUCACAAGCCCGGAUACAAGUGGAGGGGGCGG | 0.04
84 | CCGCCUAACACUGCCAAUGCCGGUCGCAAGCCCGGAUACAAGUGGAGGGGGCGG | 0.07
85 | CCGCCUAACACUGCCAAUGCCGGUCUCAAGCCCGGAUACAAGUGGAGGGGGCGG | 0.35
86 | CCGCCUAACACUGCCAAUGCCGGUCCCAAGCCCGGAUUAAAGGGGAGGGGGCGG | 0.47
87 | CCGCCUAACACUGCCAAUGCCGGUCCCAAGCCCGGAUUAAAGAGGAGGGGGCGG | 0.95
88 | CCGCCUAACACUGCCAAUGCCGGUCCCAAGCCCGGAUUAAAGCGGAGGGGGCGG | 0.39
89 | CCGCCUAACACUGCCAAUGUCGGUCCCAAGCCCGGAUACAAGUGGAGGGGGCGG | 0.94
90 | CCGCCUAACACUGCCAAUGGCGGUCCCAAGCCCGGAUACAAGUGGAGGGGGCGG | 0.1
91 | CCGCCUAACACUGCCAAUGACGGUCCCAAGCCCGGAUACAAGUGGAGGGGGCGG | 0.87
92 | CCGCCUAACACUGCCAAUGCCGGUCCCAAGCCCGGAUACAAGUGGAGGGGGUGG | 1.06
93 | CCGCCUAACACUGCCAAUGCCGGUCCCAAGCCCGGAUACAAGUGGAGGGGGAGG | 1
94 | CCGCCUAACACUGCCAAUGCCGGUCCCAAGCCCGGAUACAAGUGGAGGGGGGGG | 0.96
95 | CCGCCUACCACUGCCAAUGCCGGUCCCAAGCCCGGAUACAAGUGGAGGGGGCGG | 0.09
96 | CCGCCUAGCACUGCCAAUGCCGGUCCCAAGCCCGGAUACAAGUGGAGGGGGCGG | 0.23
97 | CCGCCUAUCACUGCCAAUGCCGGUCCCAAGCCCGGAUACAAGUGGAGGGGGCGG | 0.1
